High-throughput results: PubChem, Sanford-Burnham Center for Chemical Genomics
ATG4B inhibitor: ATG4B protease inhibitors, primary screen, biochemical, fluorescence, uHTS; Cysteine protease ATG4B (Homo sapiens), Q9Y4P1; ATG4B cleavage of LC3-PLA2, NBD-HPC fluorescence, 1 h; inhibition, % at 8.33 µM; hit rate 0.51% among 340,000; AID 504462, 2011; in the data active = inhibition above about 40%
Target sequence (Q9Y4P1 whole entry, looked up): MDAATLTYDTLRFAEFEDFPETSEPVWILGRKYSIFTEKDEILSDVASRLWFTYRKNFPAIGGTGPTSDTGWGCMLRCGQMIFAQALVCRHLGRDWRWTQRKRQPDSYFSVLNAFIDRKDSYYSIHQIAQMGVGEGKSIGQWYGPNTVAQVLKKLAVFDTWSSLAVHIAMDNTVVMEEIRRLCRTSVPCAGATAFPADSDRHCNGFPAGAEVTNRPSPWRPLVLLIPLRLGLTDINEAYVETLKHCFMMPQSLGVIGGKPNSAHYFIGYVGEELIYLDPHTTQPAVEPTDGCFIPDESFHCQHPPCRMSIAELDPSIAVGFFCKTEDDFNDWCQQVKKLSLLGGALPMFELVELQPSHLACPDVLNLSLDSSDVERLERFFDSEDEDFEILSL
MT1-MMP act inh: blockers of MT1-MMP proenzyme processing, primary screen, HT1080 RFP-PRO-GFP cells, GFP/RFP fluorescence | Matrix metalloproteinase-14 (Homo sapiens), P50281 | GFP/RFP ratio fluorescence, overnight; percent of plate control window, DMSO zero | GFP/RFP ratio change, % at 20 µM | hit rate 0.061% among 360,000 | AID 651647, 2012;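 active = GFP/RFP ratio change of at least 30% with cell ATP level not reduced by more than half and red fluorescence within 50% of control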
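Compound: 20 µM single dose, 1% DMSO / System: HT1080 RFP-PRO-GFP cells / Controls: DMSO and RFP-L50D-GFP cell wells / Read-out basis: GFP/RFP fluorescence ratio / Schedule: overnight compound exposure at 37 °C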
SKN-1 block: suppressors of acrylamide-induced Pgst-4::GFP reporter in worms, primary screen, SKN-1 inhibitor project, whole organism, uHTS, GFP/RFP fluorescence ratio, strain VP596 | C. elegans VP596 Pgst-4::GFP/RFP ratio, 24 h | hit rate 0.49% among 360,000 | inhibition, % at 21.8 µM | AID 624304, 2012;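 active = interference check ratio from 0.5 to 1.5 plus GFP to RFP signal ratio inhibition reaching or exceeding a fixed threshold, cut at about 30% in these data, passing the limit was not always enough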
MPTP inh: mitochondrial permeability transition pore inhibitors, primary screen, biochemical, isolated mouse mitochondria, absorbance. Ca2+ swelling absorbance, 30 min. inhibition, % at 10 µM. hit rate 1.4% among 360,000;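 active = inhibition of 50% or more, scaled per plate between neutral and stimulator controls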;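 note: 0% = DMSO wells given calcium and 100% = 1 mM EGTA wells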
* marks the source's active call; other numbers are inactive results. Compounds with a hit are over-represented: about 2.3% of the library has one in this group of screens.

For CC(C)(C)OC(=O)NCCc1nnc(SCC(=O)Nc2cccc(Cl)c2)o1 the results were ATG4B inhibitor -4, MT1-MMP act inh 7, SKN-1 block -2 and MPTP inh 4.
`O=C(/C(C=Nc1ccc(Br)cc1)=C(/O)c1ccco1)C(F)(F)F` gave ATG4B inhibitor 30, MT1-MMP act inh -12, SKN-1 block 74* and MPTP inh 1.
CCOC(=O)c1ccc(N2C(=O)Cc3ccccc3C2=O)cc1 was read as ATG4B inhibitor -9, MT1-MMP act inh -4, SKN-1 block 3 and MPTP inh 0.
For Cc1nnc(SCC(=O)Nc2nccs2)n(N)c1=O the results were ATG4B inhibitor -4, MT1-MMP act inh 2, SKN-1 block 2 and MPTP inh 0.
Screening C/C(Cc1nnn(-c2cc(C)on2)n1)=N\O returned ATG4B inhibitor 7, MT1-MMP act inh 3, SKN-1 block 11 and MPTP inh 1.
Screening C/C(=N\N=C(/N)SC1CC(=O)N(c2ccccc2)C1=O)c1cccs1 (stereo not drawn) returned ATG4B inhibitor -1, MT1-MMP act inh 10, SKN-1 block 6 and MPTP inh 0.
For Oc1ccc2ccccc2c1-c1sc(Nc2ccccc2)n[n+]1-c1ccc(F)cc1 the results were ATG4B inhibitor -30, MT1-MMP act inh -18, SKN-1 block -31 and MPTP inh 3.
CCc1nnc(NC(=O)Nc2ccc(Cl)cc2)s1 was read as ATG4B inhibitor -11, MT1-MMP act inh 2, SKN-1 block 9 and MPTP inh 6.
O=S(=O)(Nc1nc2ccccc2s1)c1cc(F)ccc1F was read as ATG4B inhibitor 2, MT1-MMP act inh -1, SKN-1 block 6 and MPTP inh 2.
O=C(Nc1nc(SCc2ccc(F)cc2)ns1)c1ccco1 was read as ATG4B inhibitor 30, MT1-MMP act inh -3, SKN-1 block 54* and MPTP inh 9.
Screening Clc1ccc(C=Cc2ccccn2)cc1 returned ATG4B inhibitor 2, MT1-MMP act inh 0, SKN-1 block 72* and MPTP inh 2.
For O=[N+]([O-])c1cccc(-c2noc(-c3ccco3)n2)c1 the results were ATG4B inhibitor -2, MT1-MMP act inh 2, SKN-1 block 53* and MPTP inh 2.
Screening CC(=O)Nc1nc2ccccc2n1CCOc1ccccc1 returned ATG4B inhibitor -14, MT1-MMP act inh 10, SKN-1 block -8 and MPTP inh 0.
`Fc1ccccc1CNc1ncnc2sccc12` gave ATG4B inhibitor -5, MT1-MMP act inh 9, SKN-1 block -2 and MPTP inh 24.
Screening CCc1nnc(NC(=O)CSc2nnc(COc3cccc(C)c3)o2)s1 returned ATG4B inhibitor -19, MT1-MMP act inh -2, SKN-1 block 54* and MPTP inh -2.
`O=C1/C(=C/c2ccccc2)CCCc2ccccc21` gave ATG4B inhibitor 28, MT1-MMP act inh 0, SKN-1 block 47* and MPTP inh 0.
For CC(=O)Nc1cc(C(F)(F)F)ccc1OCC1CCCO1 (stereo not drawn) the results were ATG4B inhibitor 5, MT1-MMP act inh 2, SKN-1 block 37* and MPTP inh 0.
Screening O=C(NCc1cccs1)c1csc([C@@H]2O[C@H](CO)[C@H](O)[C@H](O)[C@H]2O)n1 returned MT1-MMP act inh 0, SKN-1 block 43* and MPTP inh -1.
For CN(C(=O)CSc1nnc(C2CC2)n1-c1ccccc1)C1CCS(=O)(=O)C1 (stereo not drawn) the results were ATG4B inhibitor -6, MT1-MMP act inh 1, SKN-1 block -14 and MPTP inh 0.
Clc1ccc(-c2nnn(Cc3nc4ccccc4s3)n2)cc1 was read as ATG4B inhibitor -2, MT1-MMP act inh 1, SKN-1 block 57* and MPTP inh 1.
For COc1ccc(-n2c(CCc3ccccc3)nnc2SCC(=O)c2ccc(Cl)cc2)cc1 the results were ATG4B inhibitor 13, MT1-MMP act inh -7, SKN-1 block 2 and MPTP inh -3.
CCN(C(=O)CN1C(=O)S/C(=C\c2cccc(Cl)c2)C1=O)C1CCS(=O)(=O)C1 (stereo not drawn) was read as ATG4B inhibitor -5, MT1-MMP act inh -3, SKN-1 block 37* and MPTP inh -1.
O=c1cc(/C=C/c2ccccc2)oc2ccccc12 was read as ATG4B inhibitor -23, MT1-MMP act inh 2, SKN-1 block 43* and MPTP inh 0.
COC(=O)Cc1cc(=O)oc2cc(O)ccc12 was read as ATG4B inhibitor -2, MT1-MMP act inh 0, SKN-1 block 8 and MPTP inh -2.
`CN1CCN(C2Cc3cc(F)ccc3Sc3ccc(Cl)cc32)CC1` (stereo not drawn) gave ATG4B inhibitor -6, MT1-MMP act inh -6, SKN-1 block -9 and MPTP inh -5.
`COC(=O)c1ccc(COn2c(=O)c(C)[n+]([O-])c3ccccc32)cc1` gave ATG4B inhibitor -3, MT1-MMP act inh -162, SKN-1 block 44* and MPTP inh 4.
`CCOc1ccc(/C=C/C2=Cc3c(sc(NC(=O)CSc4n[nH]c(N)n4)c3C#N)C(C)(C)C2)cc1` gave ATG4B inhibitor 2, MT1-MMP act inh -48, SKN-1 block 37* and MPTP inh -1.
`O=C(COC(=O)Cc1ccc(Cl)cc1Cl)Nc1ccc(OC(F)F)cc1` gave ATG4B inhibitor 12, MT1-MMP act inh 1, SKN-1 block 2 and MPTP inh 1.
`COc1cc(OC)cc(-c2nc(-c3cccs3)no2)c1` gave ATG4B inhibitor 4, MT1-MMP act inh -2, SKN-1 block -1 and MPTP inh 7.
Cc1cc(C)n(-c2ccc(C(=O)Oc3ccc4c(c3)OCO4)cc2)n1 was read as ATG4B inhibitor 3, MT1-MMP act inh -10, SKN-1 block 37* and MPTP inh -2.
For O=C(Nc1cccc(Cl)c1)c1cc(-c2ccco2)on1 the results were ATG4B inhibitor 2, MT1-MMP act inh 1, SKN-1 block 39* and MPTP inh -2.
For COc1ccc(O)c(-c2cc(-c3ccccc3Cl)[nH]n2)c1 the results were ATG4B inhibitor 39, MT1-MMP act inh 3, SKN-1 block 6 and MPTP inh 5.
Screening CCc1cc(=O)oc2cc(C)cc(OCC(=O)NCc3ccncc3)c12 returned ATG4B inhibitor -11, MT1-MMP act inh 0, SKN-1 block 2 and MPTP inh -2.
For CCOC(=O)c1c(C)[nH]c(O)c1C=Nc1ccc(C(F)(F)F)cc1 the results were ATG4B inhibitor -12, MT1-MMP act inh -53, SKN-1 block 60* and MPTP inh 2.
`CN(C1=NS(=O)(=O)N=C(N(C)c2ccccc2)O1)c1ccccc1` gave MT1-MMP act inh 0, SKN-1 block 5 and MPTP inh 0.
`CCCCCCCN1C/C=C\C(c2ccc(OC)cc2)N(Cc2ccc(F)cc2)C(=O)[C@H]1Cc1ccccc1` (stereo partly drawn) gave ATG4B inhibitor 4, MT1-MMP act inh 3, SKN-1 block -3 and MPTP inh 1.
